# Source: ChEMBL document CHEMBL1158573, “Cytotoxic and NF-kappaB inhibitory constituents of Artocarpus rigida” (J Nat Prod, 2010)
# Calls of active or inactive are those of the source. The rule behind the calls is not given here.
# Assays:
# HT-29 = assay: Cytotoxicity against human HT-29 cells after 3 days by SRB assay; format: functional; settings: for EC50: HT-29, 72 h, read-out: ED50 (the source's name)
# Summary of the method: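 HT-29 colon cancer cells, trypsinized and seeded in 96-well plates, treated with compounds in DMSO (DMSO as negative control). Incubated 3 days at 37 °C, 5% CO2, then fixed, 30 min at room temperature, washed, dried overnight, stained with sulforhodamine B. Dye solubilized in tris-base buffer, absorbance read at 515 nm. Cytotoxicity calculated versus DMSO control, reported as ED50 (μM). Paclitaxel as positive control.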
# [1] = target: T1, Nuclear factor NF-kappa-B p105 subunit (Homo sapiens) (UniProt P19838); assay: Inhibition of NFkappa p50 isolated from nuclear extract of human HeLa cells assessed as blockade of binding to biotinylated consesus sequence by chemiluminescence assay; format: cell-free
# T1 sequence (whole entry): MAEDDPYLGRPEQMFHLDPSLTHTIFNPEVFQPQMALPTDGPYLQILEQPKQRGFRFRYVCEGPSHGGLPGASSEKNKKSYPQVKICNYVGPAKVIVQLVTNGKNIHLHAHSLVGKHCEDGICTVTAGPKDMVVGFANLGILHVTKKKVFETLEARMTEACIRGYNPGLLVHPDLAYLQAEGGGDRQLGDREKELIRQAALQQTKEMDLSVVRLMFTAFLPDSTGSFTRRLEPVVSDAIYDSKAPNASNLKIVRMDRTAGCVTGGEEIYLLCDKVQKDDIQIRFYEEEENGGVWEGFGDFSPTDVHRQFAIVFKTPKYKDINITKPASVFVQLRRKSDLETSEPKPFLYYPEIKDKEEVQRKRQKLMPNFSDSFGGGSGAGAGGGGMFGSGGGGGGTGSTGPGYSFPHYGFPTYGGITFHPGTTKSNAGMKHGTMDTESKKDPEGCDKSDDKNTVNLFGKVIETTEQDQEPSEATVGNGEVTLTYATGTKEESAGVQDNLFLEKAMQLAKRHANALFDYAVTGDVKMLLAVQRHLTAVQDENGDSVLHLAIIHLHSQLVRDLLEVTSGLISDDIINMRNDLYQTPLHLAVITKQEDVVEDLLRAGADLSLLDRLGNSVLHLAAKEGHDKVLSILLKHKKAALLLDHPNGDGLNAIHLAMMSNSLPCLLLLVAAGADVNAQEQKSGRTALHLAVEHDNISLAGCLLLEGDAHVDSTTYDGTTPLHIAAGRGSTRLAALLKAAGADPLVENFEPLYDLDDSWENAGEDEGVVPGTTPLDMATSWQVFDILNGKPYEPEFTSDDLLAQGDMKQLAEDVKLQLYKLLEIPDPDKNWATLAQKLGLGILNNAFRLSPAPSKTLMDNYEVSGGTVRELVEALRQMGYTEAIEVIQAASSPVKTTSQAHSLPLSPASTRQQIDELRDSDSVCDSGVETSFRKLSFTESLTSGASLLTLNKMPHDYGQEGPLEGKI
# Summary of the method: (§1)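 ELISA-format transcription factor assay. HeLa nuclear extract was treated with samples, and activated p50 or p65 bound to a biotinylated consensus sequence was detected by chemiluminescence on a plate reader. IC50 reported in μM.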
# [2] = target: Transcription factor p65 (Homo sapiens) (UniProt Q04206); assay: Inhibition of NFkappa p65 isolated from nuclear extract of human HeLa cells assessed as blockade of binding to biotinylated consesus sequence by chemiluminescence assay; format: cell-free; summary of the method: as §1
# Chain of Transcription factor p65 (Homo sapiens) (Q04206 whole entry): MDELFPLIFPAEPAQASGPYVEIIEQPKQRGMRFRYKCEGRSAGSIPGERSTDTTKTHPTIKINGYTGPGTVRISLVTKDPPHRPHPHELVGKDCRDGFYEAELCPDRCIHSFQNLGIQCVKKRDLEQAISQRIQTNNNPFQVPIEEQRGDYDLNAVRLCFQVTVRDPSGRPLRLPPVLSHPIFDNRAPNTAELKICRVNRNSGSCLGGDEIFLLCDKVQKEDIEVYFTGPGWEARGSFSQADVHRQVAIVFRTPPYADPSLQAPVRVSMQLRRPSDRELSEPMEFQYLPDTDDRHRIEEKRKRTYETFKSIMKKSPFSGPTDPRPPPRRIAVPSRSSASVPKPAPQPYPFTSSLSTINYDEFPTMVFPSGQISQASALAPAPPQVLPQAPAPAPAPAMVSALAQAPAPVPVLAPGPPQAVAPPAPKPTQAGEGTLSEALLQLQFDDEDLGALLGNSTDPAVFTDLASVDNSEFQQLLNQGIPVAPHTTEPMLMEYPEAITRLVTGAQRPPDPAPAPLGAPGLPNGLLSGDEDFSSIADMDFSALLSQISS
Structure (SMILES),EC50 (HT-29),Activity (HT-29),Activity [1],Activity [2]
CC(=O)O[C@H]1C(=O)[C@@]2(C)[C@H]([C@H](OC(=O)c3ccccc3)[C@]3(O)C[C@H](OC(=O)[C@H](O)[C@@H](NC(=O)c4ccccc4)c4ccccc4)C(C)=C1C3(C)C)[C@]1(OC(C)=O)CO[C@@H]1C[C@@H]2O [PACLITAXEL],0.0001 µM,–,–,–
C=C(C)c1cc2c(=O)c3c(O)c(CC=C(C)C)c(O)cc3oc2c2c(O)c3c(c(O)c12)OC(C)(C)C=C3,–,inactive,inactive,inactive
C=C(C)c1cc2c(=O)c3c(O)c(CC=C(C)C)c(O)cc3oc2c2c1C(=O)C(O)=C(CC=C(C)C)C2=O [ARTORIGIDIN C],> 10 µM,–,–,–
C[C@H]1[C@H](C)CC[C@]2(C(=O)O)CC[C@]3(C)C(=CC[C@@H]4[C@@]5(C)CC[C@H](O)C(C)(C)[C@@H]5CC[C@]43C)[C@H]12,–,inactive,inactive,inactive
COc1cc(O)c2c(=O)c3cc4c5c(c(O)cc(O)c5c3oc2c1)OC4(C)C,–,inactive,inactive,inactive
C=C(C)[C@@H]1CC[C@]2(C(=O)O)CC[C@]3(C)[C@H](CC[C@@H]4[C@@]5(C)CC[C@H](O)C(C)(C)[C@@H]5CC[C@]43C)[C@@H]12,–,inactive,inactive,inactive
C=C(C)[C@H]1Cc2c(oc3c4c(cc(O)c3c2=O)OC(C)(C)C=C4)-c2c(O)cc(O)c(O)c21 [ARTOBILOXANTHONE],> 10 µM,–,–,–
CC1(C)C=Cc2cc3c(cc2O1)Oc1cc(O)ccc1C(O)=C3 [ARTORISTILBENE],10.7 µM,–,–,–
CC(C)=CCc1c(O)cc2oc3c(cc4c5c(c(O)c(CC=C(C)C)c(O)c53)OC4(C)C)c(=O)c2c1O,–,inactive,inactive,inactive
